Shown are actives, neighbours in structure and some others; about 4% of the full set was active somewhere.
TAAR1 antagonist – antagonists of human TAAR1 | Q96RJ0 | CHO RD-HGA16 TAAR1, Fluo-8 calcium fluorescence, antagonist | inhibition, % at 3 µM | hit rate 1.5% among 360,000 | AID 624466;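 active means inhibition above a per-plate cutoff, the mean inhibition of test compounds on that plate plus 3 SD, cut at about 49% in these data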
Target sequence (Q96RJ0 whole entry, looked up): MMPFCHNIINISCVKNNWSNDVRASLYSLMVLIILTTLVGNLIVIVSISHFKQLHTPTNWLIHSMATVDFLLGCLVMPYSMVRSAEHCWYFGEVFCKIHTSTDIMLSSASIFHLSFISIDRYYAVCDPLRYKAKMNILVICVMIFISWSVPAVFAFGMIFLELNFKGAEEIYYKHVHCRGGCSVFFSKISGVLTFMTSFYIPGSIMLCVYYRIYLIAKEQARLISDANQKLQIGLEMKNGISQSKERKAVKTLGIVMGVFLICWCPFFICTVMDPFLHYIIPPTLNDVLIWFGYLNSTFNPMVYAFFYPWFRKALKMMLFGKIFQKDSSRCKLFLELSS
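System: CHO RD-HGA16 cells bearing hTAAR1. Reagent: EC80 β-phenethylamine stimulus. Schedule: seeding 17-24 h prior, 75-min 37 °C, 30-min RT dye loading. Signal: Fluo-8 intracellular calcium dye fluorescence, real-time kinetic reads. Read-out: % inhibition from peak post-agonist over basal fluorescence ratio. Benchmarks: vehicle wells and EC80 agonist wells. Replicates: n of 1.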
CHO parental Ca – signal in parental CHO cells, OX1R antagonist counter-screen. parental CHO-K1, ATP-induced calcium, Fluo-8 fluorescence. inhibition, % at 5.6 µM. hit rate 0.63% among 330,000. AID 463079;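 active means inhibition above that plate's mean sample inhibition plus 3 SD, cut at about 26% in these data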
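Material – parental CHO cells · Reagent – ATP stimulus · Compound – single nominal dose of 5.6 µM per compound · Detection – Fluo-8 fluorescence · Read-out basis – percent inhibition of calcium signal · Controls – ATP-challenged DMSO wells low, unchallenged DMSO wells high · Repeats – no replicates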
TAAR1 ag – human TAAR1 agonism; Q96RJ0; CHO RD-HGA16 TAAR1, Fluo-8 calcium fluorescence; vehicle wells 0%, saturating PEA agonist 100%; activation, % at 3 µM; hit rate 0.99% among 360,000; AID 624467;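 active means activation above the mean activation of all test compounds in the run plus 3 SD, cut at about 38% in these data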
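Test system: RD-HGA16 (CHO) cells co-expressing Gα16 and hTAAR1; dosing: one-point dosing at 3 µM (nominal); timing: 17-24 h seeding, 75 min 37 °C dye, 30 min RT; signal: kinetic Fluo-8 calcium fluorescence; read-out basis: % activation relative to PEA EC100 response; controls: DMSO and PEA EC100; replicates: n 1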
OX1R antag-1 – OX1R (human) antagonism | O43613 | OX1R-expressing cells, FRET antagonist read-out | inhibition, % at 6.6 µM | hit rate 1.8% among 330,000; in the data active means inhibition mostly above about 38%, no sharp cut-off; inactive means mostly below about 40%
Target sequence (O43613 whole entry, looked up): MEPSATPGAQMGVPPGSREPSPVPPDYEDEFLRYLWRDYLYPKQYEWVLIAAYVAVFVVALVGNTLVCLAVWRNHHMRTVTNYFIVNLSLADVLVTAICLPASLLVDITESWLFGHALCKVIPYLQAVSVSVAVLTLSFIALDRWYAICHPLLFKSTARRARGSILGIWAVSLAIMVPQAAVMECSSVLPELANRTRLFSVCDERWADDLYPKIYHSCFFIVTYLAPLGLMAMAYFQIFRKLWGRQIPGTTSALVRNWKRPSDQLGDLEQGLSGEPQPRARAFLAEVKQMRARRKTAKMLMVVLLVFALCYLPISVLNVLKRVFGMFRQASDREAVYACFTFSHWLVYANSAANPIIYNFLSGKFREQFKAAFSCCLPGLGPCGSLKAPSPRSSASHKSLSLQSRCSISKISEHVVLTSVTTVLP
OX1R antag-2 – blocks the human orexin 1 receptor. inhibition, % at 5 µM. hit rate 0.43% among 330,000. CHO/OX1R cells, Fluo-8 calcium fluorescence, orexin A. O43613. AID 434989;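 active means inhibition above its plate's threshold, mean inhibition of all tested compounds on the plate plus 3 SD, cut at about 37% in these data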
TAAR1 nonsel count – nonselective antagonism, TAAR1 counter-screen | shares compounds with TAAR1 antagonist | counterscreen cell line, calcium fluorescence, antagonist mode | inhibition, % at 3 µM | hit rate 77% among 2,400 | AID 651780; in the data active means inhibition above about 22%;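 further: CHO-Ga16 host cells stimulated with ATP at an EC80 level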
TAAR1 ant conf – human TAAR1 antagonism, confirmed; shares compounds with TAAR1 antagonist; TAAR1-expressing cells, fluorescence antagonist read-out; inhibition, % at 3 µM; hit rate 40% among 2,400; in the data active means inhibition above about 49%;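 further: CHO-Ga16 host cells challenged with agonist PEA near its EC80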
Ga16 ag counter – nonselective Ga16 agonism, counter-screen; shares compounds with TAAR1 antagonist; Ga16-expressing cells, calcium fluorescence, agonist counterscreen; activation, % at 3 µM; hit rate 18% among 2,400; in the data active means activation above about 12%
TAAR1 ag counter – counter-screen for human TAAR1 antagonists: TAAR1 agonists | hTAAR1 cell line, fluorescence activation, agonist mode | hit rate 2% among 2,400 | AID 651955 | shares compounds with TAAR1 antagonist | activation, % at 3 µM; in the data active means activation above about 37%;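 further: CHO cells stably expressing TAAR1 with calcium dye readout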
Each line names hits and unclear results; the compound was inactive in the other large screens (follow-up assays come after a bar, where shown).

O=c1cc(O)c2ccccc2n1Cc1ccccc1	none
Cc1cccc(NC(=O)c2cc(-c3c(C)cc(C)cc3O)n[nH]2)c1	none
C[C@H](CO)N1C[C@H](C)[C@@H](CN(C)C)Oc2c(NS(=O)(=O)c3ccccc3)cccc2C1=O	none
CCOC(=O)c1cnn(-c2ccccc2)c1-c1ccncc1	none
CCOc1ccc2nc(NC(=O)CS(=O)(=O)c3ccc(C)cc3)sc2c1	TAAR1 antagonist 54.6 | TAAR1 nonsel count inactive | TAAR1 ant conf inactive | Ga16 ag counter inactive | TAAR1 ag counter inactive
CCc1nc(SCC(=O)N2CCN(c3ccccc3)CC2)c2oc3ccccc3c2n1	TAAR1 antagonist 53.3 | TAAR1 nonsel count 27.2 | TAAR1 ant conf inactive | Ga16 ag counter inactive | TAAR1 ag counter inactive
CC(=O)c1ccc(NC(=O)COc2ccccc2C(=O)Nc2ccccc2)cc1	TAAR1 antagonist 73.3 | TAAR1 nonsel count 45.0 | TAAR1 ant conf 67.1 | Ga16 ag counter 14.6 | TAAR1 ag counter inactive
COc1ccc(C)cc1NC(=O)c1cc2ccccc2o1	none
Cc1cccc(C(=O)OCC(=O)N2CCC(c3ccccc3)=N2)c1O	none
CCOC(=O)c1cc(-c2ccccc2)nn1CC1CC(c2ccc(Cl)cc2)=NO1 (stereo not given)	TAAR1 antagonist 80 | TAAR1 nonsel count 24 | TAAR1 ant conf inactive | Ga16 ag counter inactive | TAAR1 ag counter inactive
COc1cc(/C=N/Nc2nc(Nc3ccc(C)cc3)nc(-n3nc(C)cc3C)n2)cc(OC)c1OC	none
COc1ccccc1CN(C)C(=O)c1cc(-c2cccs2)nc2ccccc12	TAAR1 antagonist 70.3 | TAAR1 nonsel count 37.5 | TAAR1 ant conf 56.4 | Ga16 ag counter inactive | TAAR1 ag counter inactive
Cc1sc2ncnc(NCC(c3ccccc3)N(C)C)c2c1C (stereo not given)	none
CC(C)COc1cccc(C(=O)N(CC(=O)Nc2ccccc2C(F)(F)F)Cc2ccco2)c1	TAAR1 antagonist 61 | TAAR1 nonsel count inactive | TAAR1 ant conf inactive | Ga16 ag counter inactive | TAAR1 ag counter inactive
CC(C)(C)OC(=O)CNC(=O)c1[nH]cnc1C(=O)NCC(=O)OCc1ccccc1	TAAR1 antagonist 69.5 | TAAR1 nonsel count 31.4 | TAAR1 ant conf 56.1 | Ga16 ag counter inactive | TAAR1 ag counter inactive
CCCCCc1cc(=O)oc2c(C(CCN3CCCC3)c3ccc(N(C)C)cc3)c(OC)cc(OC)c12 (stereo not given)	none
O=C(Nc1ccncc1)c1cc(C2CCCCN2C(=O)CCCc2ccccc2)on1 (stereo not given)	none (no result: CHO parental Ca, OX1R antag-1, OX1R antag-2)
CCC1CN(C(=O)N2CCC(C(=O)NCc3ccccc3OC)CC2)c2cc(C)ccc2O1 (stereo not given)	TAAR1 antagonist 54 | TAAR1 nonsel count 29 | TAAR1 ant conf inactive | Ga16 ag counter inactive | TAAR1 ag counter inactive
COc1ccc(CC(=O)NC(c2ccccc2)c2ccc(C)cc2)c(OC)c1 (stereo not given)	none
C=CCC1CCCC(=O)N2CCCC12 (stereo not given)	none
CCOc1ccc(OCCCC(=O)N2CCN(S(=O)(=O)c3ccccc3C#N)CC2)cc1	TAAR1 antagonist 60 | TAAR1 nonsel count inactive | TAAR1 ant conf inactive | Ga16 ag counter inactive | TAAR1 ag counter inactive
CCOc1ccc2oc(C(=O)N3CCN(c4ccccc4OCC)CC3)c(C)c2c1	TAAR1 antagonist 59.8 | TAAR1 nonsel count inactive | TAAR1 ant conf inactive | Ga16 ag counter inactive | TAAR1 ag counter inactive
C[C@@H]1CN([C@H](C)CO)S(=O)(=O)c2ccc(C#Cc3ccccc3F)cc2O[C@H]1CN(C)C(=O)c1ccc2c(c1)OCO2	TAAR1 antagonist 73 (no result: CHO parental Ca, OX1R antag-1, OX1R antag-2) | TAAR1 nonsel count 34 | TAAR1 ant conf 59 | Ga16 ag counter 12 | TAAR1 ag counter inactive
Cn1c(/C=C(\C#N)C(N)=S)ccc1-c1ccc(Br)cc1	TAAR1 antagonist 67.1 (no result: CHO parental Ca, OX1R antag-1, OX1R antag-2) | TAAR1 nonsel count 25.1 | TAAR1 ant conf inactive | Ga16 ag counter inactive | TAAR1 ag counter inactive
CC(C)(C)OC(=O)NCCCCCNC(=O)c1nc[nH]c1C(=O)NCC(=O)OCc1ccccc1	TAAR1 antagonist 77.9 | TAAR1 nonsel count 38.5 | TAAR1 ant conf 62.4 | Ga16 ag counter 13.3 | TAAR1 ag counter inactive
COc1ccc(CCNC(=O)c2cc(C(=O)c3cc(Cl)ccc3O)cn(CCc3ccc(OC)cc3)c2=O)cc1	none
COC(=O)c1cc2c(c3c4cc(C)ccc4n(S(=O)(=O)c4cccc(C)c4)c13)C(=O)N(C)C2	none (no result: CHO parental Ca, OX1R antag-1, OX1R antag-2)
O=C(O)CC/C(=N/Nc1ncc(C(F)(F)F)cc1Cl)C(=O)O	none
CC(C)(C)c1cc(C(=O)NCc2cc(F)cc3c2OCOC3)n(Cc2ccccc2)n1	TAAR1 antagonist 81.2 | TAAR1 nonsel count 33.6 | TAAR1 ant conf 54.8 | Ga16 ag counter inactive | TAAR1 ag counter inactive
O=C(O)c1ccccc1Sc1c([N+](=O)[O-])cc(C(F)(F)F)cc1[N+](=O)[O-]	none
CC(C)(C)N(Cc1ccccc1)C(=O)COC(=O)c1ccccc1SCC(=O)N1CCCC1	TAAR1 antagonist 61 | TAAR1 nonsel count inactive | TAAR1 ant conf inactive | Ga16 ag counter inactive | TAAR1 ag counter inactive
O=C(COC(=O)c1ccc([N+](=O)[O-])o1)NC1CCCC1	none
Cc1cc(C(=O)Nc2cccc(/C=C/C(=O)O)c2)c(C)o1	none
COc1cccc(NC(=O)COc2cc(O)c3c(c2)OC(C)(C)CC3=O)c1	TAAR1 antagonist 60 | TAAR1 nonsel count 27 | TAAR1 ant conf inactive | Ga16 ag counter inactive | TAAR1 ag counter inactive
CCN=C1SC(C(=O)Nc2ccccc2)CC(=O)N1CC (stereo not given)	TAAR1 antagonist 65.2 | TAAR1 nonsel count 31.0 | TAAR1 ant conf 53.5 | Ga16 ag counter inactive | TAAR1 ag counter inactive
O=[N+]([O-])c1ccc(-c2c(-c3ccccc3)ncc3cc(F)ccc23)cc1	TAAR1 antagonist 82.0 | TAAR1 nonsel count inactive | TAAR1 ant conf 55.3 | Ga16 ag counter inactive | TAAR1 ag counter inactive
COc1cc(C#Cc2c(-c3cncn3C)n(C)c3ccc(-c4cnc(OC)nc4)cc23)cc(OC)c1	TAAR1 antagonist 73 | TAAR1 nonsel count 35 | TAAR1 ant conf 52 | Ga16 ag counter inactive | TAAR1 ag counter inactive
COC(=O)c1cc2c(c3c4cc(F)ccc4n(S(=O)(=O)c4ccccc4)c13)C(=O)N(Cc1ccc(C(F)(F)F)cc1)C2	none (no result: CHO parental Ca, OX1R antag-1, OX1R antag-2)
CCOC(=O)N1CCN(c2ncnc3c2[nH]c2ccc(OC)cc23)CC1	none

Bioassay records: PubChem BioAssay, The Scripps Research Institute Molecular Screening Center
